Assay [1] is filed under the species Rattus norvegicus. Nature of the assay: Saluretic activity in the rat measured as concentration of chloride in urine. The format is functional. The essentials:
(§1)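 Rats deprived of food 24 h, water ad libitum, dosed 50 mg/kg by stomach tube as suspension in 2% starch, no extra water load. Groups of three in diuresis funnels; urine over first 5 h collected. Na⁺ and K⁺ by flame photometry, Cl⁻ argentometrically; expressed as mequiv/kg.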

Assay [2] concerns Canis familiaris. Nature of the assay: Sailuric activity in the dog measured as concentration of Na+ in urinary excretion (2 animals/dose) at (dose 0.78 mg/Kg, po). The format is functional, Canis lupus familiaris, Urine. In short, it runs like this: (§2)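 Male beagles trained to the procedures, food withdrawn 24 h before, tap water ad libitum. Bladder emptied by catheter, then 20 mL/kg tap water by stomach tube, plus 4 mL/kg orally at each hourly catheterization up to 8 h. The first 2 h of urine served as control. Compound given orally after the second catheterization. Urine from 1–6 h post-dose pooled; Na⁺ and K⁺ by flame photometry, Cl⁻ argentometrically, in mequiv/kg.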

Assay [3] relates to Canis familiaris. Nature of the assay: Sailuric activity in the dog measured as concentration of Cl - in urinary excretion (2 animals/dose) at (dose 0.78 mg/Kg, po). The assay is classed as functional, Canis lupus familiaris, Urine. In short, it runs like this:
(§3)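 Trained male beagles, fasted 24 h with tap water ad libitum. Bladder emptied by catheter, then 20 mL/kg tap water by stomach tube, with 4 mL/kg water at each hourly catheterization up to 8 h. The first 2 h of urine served as control. Oral dosing came after the second catheterization, and 1–6 h urine was pooled. Na⁺ and K⁺ were measured by flame photometry, Cl⁻ argentometrically, in mequiv/kg.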

For assay [4], the species on record is Rattus norvegicus. Description: Diuretic activity in the rats, determined by a modified Lipschitz test. The assay is classed as functional, Urine. The essentials:
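Modified Lipschitz test: rats deprived of water 24 h, grouped in threes of similar weight in diuresis funnels. Oral dose of 50 mg/kg, suspended in 2% starch solution, by stomach tube.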

For assay [5], the system named is Canis familiaris. Nature of the assay: Sailuric activity in the dog measured as concentration of Na+ in urinary excretion (2 animals/dose) at (dose 6.25 mg/Kg, po). The assay is classed as functional, Canis lupus familiaris, Urine. The essentials:
as §2

Assay [6] concerns Canis familiaris. Description: Sailuric activity in the dog measured as concentration of Cl - in urinary excretion (2 animals/dose) at (dose 6.25 mg/Kg, po). The assay is classed as functional, Canis lupus familiaris, Urine. The essentials:
as §2

Assay [7] is filed under the species Rattus norvegicus. Description: Saluretic activity in the rat measured as concentration of K+ in urine. The format is functional. The essentials:
as §1

The subject of assay [8] is Canis familiaris. Nature of the assay: Sailuric activity in the dog measured as concentration of K+ in urinary excretion (2 animals/dose) at (dose 0.78 mg/Kg, po). The assay is classed as functional, Canis lupus familiaris, Urine. In short, it runs like this: as §2
For assay [9], the species on record is Rattus norvegicus. Description: Saluretic activity in the rat measured as concentration of Na+ in urine. The assay is classed as functional. In short, it runs like this:
as §1

The subject of assay [10] is Canis familiaris. Nature of the assay: Diuretic activity in the dog (2 animals/dose) at (dose 6.25 mg/Kg), when administered perorally. The format is functional, Canis lupus familiaris, Urine. In short, it runs like this:
as §3

Assay [11] has as its system Canis familiaris. Description: Sailuric activity in the dog measured as concentration of K+ in urinary excretion (2 animals/dose) at (dose 6.25 mg/Kg, po). The assay is classed as functional, Canis lupus familiaris, Urine. The essentials: as §2
For assay [12], the species on record is Rattus norvegicus. Nature of the assay: Effect on (GFR) glomerular filtration rate in rats was evaluated.
Assay [13] is filed under the species Rattus norvegicus. Nature of the assay: Effect on Urine flow in rats was evaluated.
Assay [14] has as its system Canis familiaris. Description: Saluretic activity in the dog measured as concentration of K+ in urinary excretion (2 animals/dose) at (dose mg/Kg, po). The assay is classed as functional, Canis lupus familiaris, Urine. The essentials: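 Male beagles trained to rest on a table and to accept stomach tube and catheter. Food withdrawn 24 h before, tap water ad libitum. Bladder emptied by catheter, then 20 mL/kg tap water by stomach tube. Catheterized hourly up to 8 h with 4 mL/kg water orally each time; first 2 h urine served as control. Oral dosing after second catheterization. Pooled 1–6 h urine; Na⁺/K⁺ by flame photometry, Cl⁻ argentometrically.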

Assay [15] concerns Canis familiaris. Description: It is the ratio, measured as saluretic activity in the dog as concentration of Cl- in urinary excretion (dose mg/Kg, po) to that of (Na++K+). The format is functional, Canis lupus familiaris, Urine. In short, it runs like this:
as §3

In assay [16] the test system is Canis familiaris. Description: It is the ratio, measured as saluretic activity in the dog as concentration of Na+ in urinary excretion (dose mg/Kg, po) to that of K. The assay is classed as functional, Canis lupus familiaris, Urine. The essentials: as §3
Assay [17] has as its system Canis familiaris. Nature of the assay: Diuretic activity in the dog (2 animals/dose) at (dose 12.5 mg/Kg), when administered perorally. The assay is classed as functional, Canis lupus familiaris, Urine. In short, it runs like this:
as §3

Assay [18] deals with Canis familiaris. Description: Diuretic activity in the dog (2 animals/dose) at (dose 1.56 mg/Kg), when administered perorally. The assay is classed as functional, Canis lupus familiaris, Urine. The essentials:
as §3

“And” between values parts separate entries of the source, which are not always exact repeats. Identical values can stand only once.

For the compound `NS(=O)(=O)c1cc(C(=O)O)c(NCc2ccco2)cc1Cl` [FUROSEMIDE], the Saluretic activity in the assay listed under Rattus norvegicus [1] is given as 7.2 m equiv 5hr-1 kg-1; in the assay with Canis familiaris [2], 1.37 m equiv 6hr-1 kg-1; in the assay with Canis familiaris [3] it was 1.85 m equiv 6hr-1 kg-1; in the assay with Canis familiaris [5] it was 5.54 m equiv 6hr-1 kg-1; in the assay on Canis familiaris [6], 6.27 m equiv 6hr-1 kg-1; in the assay listed under Rattus norvegicus [7], 2.6 m equiv 5hr-1 kg-1. Besides, the Saluretic activity in the assay listed under Rattus norvegicus [9] is reported as 4.8 m equiv 5hr-1 kg-1; in the assay with Canis familiaris [11], 1.26 m equiv 6hr-1 kg-1. The results for the Diuretic activity in the assay listed under Rattus norvegicus [4] and in the assay on Canis familiaris [10] were 4.9 mL/kg and 69 ml kg-1 6hr-1, respectively. In addition, the Saldiuretic activity in the assay with Canis familiaris [8] was 0.5 m equiv 6hr-1 kg-1. Further, the GFR in the assay listed under Rattus norvegicus [12] is 8.82 mL/min/kg. This compound also gave a Volume in the assay filed under Rattus norvegicus [13] of 0.998 mL/min/kg.
Turning to `NS(=O)(=O)c1cc(S(=O)(=O)[O-])c(NCc2ccco2)cc1Nc1ccccc1.[Na+]`, the Saluretic activity in the assay listed under Rattus norvegicus [1] was 1.1 m equiv 5hr-1 kg-1; in the assay with Canis familiaris [14] it was 0.18 m equiv 6hr-1 kg-1 and 0.45 m equiv 6hr-1 kg-1; in the assay filed under Rattus norvegicus [7] it was 0.7 m equiv 5hr-1 kg-1; in the assay with Canis familiaris [15], 1 and 1.1; in the assay on Canis familiaris [16], 2.1 and 5; in the assay listed under Rattus norvegicus [9], 0.6 m equiv 5hr-1 kg-1. In addition, the Diuretic activity in the assay listed under Rattus norvegicus [4] was 0.6 mL/kg; in the assay with Canis familiaris [17], 49.4 ml kg-1 6hr-1; in the assay on Canis familiaris [18], 32.3 ml kg-1 6hr-1.

Source of the values: ChEMBL document CHEMBL1122273, “5-sulfamoylorthanilic acids, a sulfonamide series with salidiuretic activity” (J Med Chem, 1983).
